ChEMBL document CHEMBL4304756, “Second-Generation Tryptamine Derivatives Potently Sensitize Colistin Resistant Bacteria to Colistin” (ACS Med Chem Lett, 2019)
Activity calls are given as the source filed them. The rule behind the calls is not given here.

How the values were obtained:
Escherichia coli [1] = assay: Potentiation of colistin-induced antibacterial activity against Escherichia coli YD626 assessed as colistin MIC at 50 uM incubated for 16 hrs by broth microdilution method (reference value: 1 ug/ml); assay type: functional; settings: YD626, 16 h
Escherichia coli [2] = assay: Potentiation of colistin-induced antibacterial activity against Escherichia coli YD626 harbouring mcr-1 gene assessed as colistin MIC at 50 uM incubated for 16 hrs by broth microdilution method (reference value: 8 ug/ml); assay type: functional; settings: YD626, 16 h
Klebsiella pneumoniae [3] = assay: Potentiation of colistin-induced antibacterial activity against Klebsiella pneumoniae 2210291 assessed as colistin MIC at 50 uM incubated for 16 hrs by broth microdilution method (reference value: 1 ug/ml); assay type: functional; settings: Klebsiella pneumoniae, 2210291, 16 h
Klebsiella pneumoniae [4] = assay: Potentiation of colistin-induced antibacterial activity against Klebsiella pneumoniae 2210291 harbouring mcr-1 gene assessed as colistin MIC at 50 uM incubated for 16 hrs by broth microdilution method (reference value: 16 ug/ml); assay type: functional; settings: Klebsiella pneumoniae, 2210291, 16 h
Acinetobacter baumannii [5] = assay: Potentiation of colistin-induced antibacterial activity against Acinetobacter baumannii 17978 assessed as colistin MIC at 50 uM incubated for 16 hrs by broth microdilution method (reference value: 2 ug/ml); assay type: functional; settings: Acinetobacter baumannii, 17978, 16 h
Acinetobacter baumannii [6] = assay: Potentiation of colistin-induced antibacterial activity against Acinetobacter baumannii 17978 harbouring mcr-1 gene assessed as colistin MIC at 50 uM incubated for 16 hrs by broth microdilution method (reference value: 16 ug/ml); assay type: functional; settings: Acinetobacter baumannii, 17978, 16 h
[7] = Cytotoxicity against mouse 4T1 cells assessed as reduction in cell viability incubated for 18 hrs by MTT assay; assay type: cell-based
Procedure, shortened: (§1)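 4T1 mouse mammary tumor cells exposed to compound for 18 h, alone or together with colistin at 1 μg/mL. Medium then aspirated and replaced with 0.5 mg/mL MTT in culture medium for colorimetric viability read-out. CT50 taken as the concentration giving 50% cell viability.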

[8] = Cytotoxicity against mouse 4T1 cells assessed as reduction in cell viability in presence of 1 ug/ml colistin incubated for 18 hrs by MTT assay; assay type: cell-based; procedure, shortened: as §1
Escherichia coli [9] = assay: Potentiation of colistin-induced antibacterial activity against Escherichia coli YD626 harbouring mcr-1 gene assessed as reduction in colistin MIC at 15 uM incubated for 16 hrs by broth microdilution method; assay type: functional, organism-based
Procedure, shortened: (§2)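 For the dose-response, colistin MIC was measured against mcr-1 plasmid-bearing E. coli, K. pneumoniae and A. baumannii while the adjuvant concentration was lowered stepwise (30, 15 μM, down to 5 μM). The aim was to find where the MIC rose above the 2 μg/mL CLSI susceptibility breakpoint.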

Klebsiella pneumoniae [10] = assay: Potentiation of colistin-induced antibacterial activity against Klebsiella pneumoniae 2210291 harbouring mcr-1 gene assessed as reduction in colistin MIC at 15 uM incubated for 16 hrs by broth microdilution method; assay type: functional, organism-based; procedure, shortened: as §2
Acinetobacter baumannii [11] = assay: Potentiation of colistin-induced antibacterial activity against Acinetobacter baumannii 17978 harbouring mcr-1 gene assessed as reduction in colistin MIC at 15 uM incubated for 16 hrs by broth microdilution method; assay type: functional, organism-based; procedure, shortened: as §2

SMILES | MIC (Escherichia coli [1]) [µg/mL] | MIC (Escherichia coli [2]) [µg/mL] | MIC (Klebsiella pneumoniae [3]) [µg/mL] | MIC (Klebsiella pneumoniae [4]) [µg/mL] | MIC (Acinetobacter baumannii [5]) [µg/mL] | MIC (Acinetobacter baumannii [6]) [µg/mL] | CC50 at 18 h [7] [µM] | CC50 at 18 h [8] [µM] | Activity (Escherichia coli [9]) | Activity (Klebsiella pneumoniae [10]) | Activity (Acinetobacter baumannii [11])
O=C(NCCc1c[nH]c2ccccc12)Nc1ccc(Cl)c(Cl)c1 | 0.125 | 1 | 0.25 | 0.5 | 0.5 | 0.5 | 117 | 105 | – | – | –
O=C(NCCc1c[nH]c2ccc(Br)cc12)Nc1cc(C(F)(F)F)cc(C(F)(F)F)c1 | 0.0313 | 4 | 0.5 | 2 | 0.25 | 2 | – | – | – | – | –
CCCCc1ccc(NC(=O)Nc2ccc3[nH]ccc3c2)cc1 | 0.5 | 8 | 0.5 | 16 | 1 | 16 | – | – | – | – | –
O=C(NCCc1c[nH]c2ccccc12)Nc1cc(Cl)c(Br)c(Cl)c1 | 0.125 | 1 | 0.5 | 1 | 0.5 | 1 | – | – | Active | Active | Active
O=C(NCc1c[nH]c2ccccc12)Nc1ccc(Cl)c(Cl)c1 | 0.5 | 4 | 0.5 | 16 | 2 | 16 | – | – | – | – | –
CC(C)n1cc(-c2cccc(NC(=O)Nc3cc(Cl)c(Br)c(Cl)c3)c2)nc1N | – | – | – | – | – | – | 23.2 | 15.6 | – | – | –
CCCCc1ccc(NC(=O)NCc2c[nH]c3ccccc23)cc1 | 1 | 8 | 0.5 | 16 | 2 | 16 | – | – | – | – | –
CCCCc1ccc(C(=O)NCCc2c[nH]c3ccc(Br)cc23)cc1 | 0.125 | 4 | 0.25 | 4 | 0.5 | 4 | – | – | – | – | –
O=C(NCCc1c[nH]c2ccccc12)c1ccc(Cl)c(Cl)c1 | 0.5 | 2 | 0.5 | 2 | 1 | 2 | – | – | – | – | –
O=C(NCc1c[nH]c2ccccc12)Nc1cc(Br)cc(Br)c1 | 0.25 | 4 | 0.5 | 16 | 1 | 8 | – | – | – | – | –
CCCCc1ccc(NC(=O)Nc2ccc3cc[nH]c3c2)cc1 | 0.5 | 8 | 1 | 16 | 2 | 8 | – | – | – | – | –
CCCCc1ccc(C(=O)NCCc2c[nH]c3ccccc23)cc1 | 0.0625 | 4 | 0.125 | 8 | 0.25 | 4 | – | – | – | – | –
O=C(Nc1ccc(Cl)c(Cl)c1)Nc1ccc2[nH]ccc2c1 | 0.5 | 8 | 1 | 16 | 2 | 16 | – | – | – | – | –
O=C(NCc1c[nH]c2ccccc12)Nc1cc(C(F)(F)F)cc(C(F)(F)F)c1 | 0.0313 | 1 | 0.125 | 1 | 0.125 | 1 | – | – | – | – | –
O=C(Nc1cc(Br)cc(Br)c1)Nc1ccc2[nH]ccc2c1 | 1 | 8 | 1 | 16 | 1 | 16 | – | – | – | – | –
O=C(NCCc1c[nH]c2ccc(Br)cc12)Nc1cc(Br)cc(Br)c1 | 0.25 | 2 | 0.5 | 2 | 0.5 | 2 | – | – | – | – | –
CCCCc1ccc(NC(=O)NCCc2c[nH]c3ccccc23)cc1 | 1 | 8 | 1 | 16 | 2 | 16 | – | – | – | – | –
O=C(Nc1cc(C(F)(F)F)cc(C(F)(F)F)c1)Nc1ccc2[nH]ccc2c1 | 0.5 | 4 | 0.5 | 8 | 1 | 8 | – | – | – | – | –
O=C(NCc1c[nH]c2ccccc12)Nc1cc(Cl)c(Br)c(Cl)c1 | 0.25 | 8 | 0.5 | 8 | 1 | 8 | – | – | – | – | –
O=C(NCCc1c[nH]c2ccccc12)c1cc(C(F)(F)F)cc(C(F)(F)F)c1 | 0.0625 | 4 | 0.25 | 16 | 0.25 | 8 | – | – | – | – | –
O=C(Nc1cc(Cl)c(Br)c(Cl)c1)Nc1ccc2cc[nH]c2c1 | 1 | 8 | 1 | 16 | 2 | 16 | – | – | – | – | –
O=C(NCCc1c[nH]c2ccc(Br)cc12)c1cc(C(F)(F)F)cc(C(F)(F)F)c1 | 0.0625 | 4 | 0.25 | 8 | 0.5 | 8 | – | – | – | – | –
O=C(Nc1ccc(Cl)c(Cl)c1)Nc1ccc2cc[nH]c2c1 | 1 | 8 | 1 | 16 | 2 | 16 | – | – | – | – | –
O=C(Nc1cc(Br)cc(Br)c1)Nc1ccc2cc[nH]c2c1 | 1 | 8 | 1 | 16 | 2 | 16 | – | – | – | – | –
O=C(Nc1cc(Cl)c(Br)c(Cl)c1)Nc1ccc2[nH]ccc2c1 | 0.5 | 8 | 1 | 16 | 1 | 8 | – | – | – | – | –
O=C(NCCc1c[nH]c2ccc(Br)cc12)c1ccc(Cl)c(Cl)c1 | 0.25 | 2 | 0.5 | 1 | 0.5 | 1 | – | – | – | – | –
O=C(Nc1cc(C(F)(F)F)cc(C(F)(F)F)c1)Nc1ccc2cc[nH]c2c1 | 0.5 | 4 | 1 | 16 | 1 | 8 | – | – | – | – | –
O=C(NCCc1c[nH]c2ccccc12)c1cc(Br)cc(Br)c1 | 0.25 | 4 | 0.5 | 4 | 1 | 4 | – | – | – | – | –
O=C(NCCc1c[nH]c2ccc(Br)cc12)c1cc(Br)cc(Br)c1 | 0.5 | 4 | 0.5 | 4 | 1 | 4 | – | – | – | – | –
